From ChEMBL document CHEMBL1165965, “Synthesis and structure-activity relationships of 1,2,3,4-tetrahydropyrido[2,3-b]pyrazines as potent and selective inhibitors of the anaplastic lymphoma kinase” (Bioorg Med Chem, 2010) come the findings set out here.

Assay [1] concerns the target T1, Tyrosine-protein kinase JAK3 (Homo sapiens) (UniProt P52333).
T1 sequence (whole entry): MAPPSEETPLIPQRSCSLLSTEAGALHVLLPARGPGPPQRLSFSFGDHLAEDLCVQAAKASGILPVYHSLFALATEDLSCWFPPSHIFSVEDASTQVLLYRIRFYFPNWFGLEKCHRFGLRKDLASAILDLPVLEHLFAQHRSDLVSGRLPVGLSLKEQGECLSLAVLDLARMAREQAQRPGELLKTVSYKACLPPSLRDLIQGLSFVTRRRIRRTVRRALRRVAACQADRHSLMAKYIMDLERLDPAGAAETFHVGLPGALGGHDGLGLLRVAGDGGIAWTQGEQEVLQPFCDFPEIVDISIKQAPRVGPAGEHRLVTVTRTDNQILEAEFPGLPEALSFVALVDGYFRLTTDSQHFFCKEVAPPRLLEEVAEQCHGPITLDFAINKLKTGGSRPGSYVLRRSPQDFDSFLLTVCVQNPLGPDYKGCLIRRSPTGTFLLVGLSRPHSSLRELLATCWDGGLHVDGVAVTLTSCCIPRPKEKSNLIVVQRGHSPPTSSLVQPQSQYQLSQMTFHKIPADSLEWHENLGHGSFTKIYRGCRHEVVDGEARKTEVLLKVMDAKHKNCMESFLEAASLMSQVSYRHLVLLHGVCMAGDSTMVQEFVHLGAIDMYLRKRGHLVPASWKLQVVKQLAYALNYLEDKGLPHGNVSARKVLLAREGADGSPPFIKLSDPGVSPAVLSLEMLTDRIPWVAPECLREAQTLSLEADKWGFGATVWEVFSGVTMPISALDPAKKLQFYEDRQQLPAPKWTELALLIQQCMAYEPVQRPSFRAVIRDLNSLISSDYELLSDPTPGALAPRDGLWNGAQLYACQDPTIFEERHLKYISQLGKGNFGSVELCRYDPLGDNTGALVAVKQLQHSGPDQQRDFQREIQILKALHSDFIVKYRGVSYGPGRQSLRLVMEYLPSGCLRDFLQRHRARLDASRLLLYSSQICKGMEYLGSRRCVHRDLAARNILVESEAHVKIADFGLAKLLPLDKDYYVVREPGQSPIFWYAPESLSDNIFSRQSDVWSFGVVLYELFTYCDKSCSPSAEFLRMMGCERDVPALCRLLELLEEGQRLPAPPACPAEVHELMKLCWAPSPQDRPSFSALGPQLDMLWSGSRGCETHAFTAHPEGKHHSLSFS
The assay can be described thus: Inhibition of JAK3 JH1 catalytic domain at 1 uM. The gist of the method: (§1)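 Single-concentration screen on the Ambit KINOMEscan platform, run against a panel of 250–400 kinases. Per-kinase inhibition was also summarized as S(90), the fraction of kinases inhibited by more than 90%.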

Assay [2] addresses Mitogen-activated protein kinase 10 (Homo sapiens) (UniProt P53779). As to the kind of experiment: Inhibition of JNK3 at 1 uM. The procedure, abridged:
as §1

Assay [3] has as its target T2, Serine/threonine-protein kinase LATS1 (Homo sapiens) (UniProt O95835).
T2 sequence (whole entry): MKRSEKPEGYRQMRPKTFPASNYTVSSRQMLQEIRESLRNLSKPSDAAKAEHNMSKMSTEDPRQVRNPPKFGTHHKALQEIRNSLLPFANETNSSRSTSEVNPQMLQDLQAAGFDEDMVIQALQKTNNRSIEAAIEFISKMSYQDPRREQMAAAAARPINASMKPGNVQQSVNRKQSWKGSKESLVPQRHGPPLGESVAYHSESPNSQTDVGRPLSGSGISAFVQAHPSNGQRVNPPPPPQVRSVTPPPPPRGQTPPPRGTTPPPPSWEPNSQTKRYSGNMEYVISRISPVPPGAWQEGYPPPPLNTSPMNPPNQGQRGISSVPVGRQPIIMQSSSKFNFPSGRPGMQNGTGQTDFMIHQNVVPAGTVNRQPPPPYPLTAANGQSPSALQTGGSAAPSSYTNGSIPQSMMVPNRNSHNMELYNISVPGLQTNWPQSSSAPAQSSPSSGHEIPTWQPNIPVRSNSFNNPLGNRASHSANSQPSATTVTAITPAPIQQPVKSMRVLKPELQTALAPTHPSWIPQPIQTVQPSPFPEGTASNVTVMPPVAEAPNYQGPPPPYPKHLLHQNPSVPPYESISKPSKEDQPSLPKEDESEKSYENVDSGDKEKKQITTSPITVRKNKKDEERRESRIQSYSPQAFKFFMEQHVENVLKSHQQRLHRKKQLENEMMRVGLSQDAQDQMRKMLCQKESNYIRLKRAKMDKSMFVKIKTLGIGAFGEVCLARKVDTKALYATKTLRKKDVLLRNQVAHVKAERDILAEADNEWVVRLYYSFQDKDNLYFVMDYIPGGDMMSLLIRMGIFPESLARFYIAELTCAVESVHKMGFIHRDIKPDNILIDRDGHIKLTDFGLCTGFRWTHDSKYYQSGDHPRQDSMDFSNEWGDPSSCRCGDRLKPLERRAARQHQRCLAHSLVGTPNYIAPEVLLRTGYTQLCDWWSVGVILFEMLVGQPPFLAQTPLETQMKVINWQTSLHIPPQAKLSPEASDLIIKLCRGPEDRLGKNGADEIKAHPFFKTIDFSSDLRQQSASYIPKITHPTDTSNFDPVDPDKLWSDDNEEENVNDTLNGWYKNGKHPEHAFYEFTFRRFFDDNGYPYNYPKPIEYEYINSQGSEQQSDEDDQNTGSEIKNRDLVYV
The assay can be described thus: Inhibition of LATS1 at 1 uM.

Assay [4] relates to eIF-2-alpha kinase GCN2 (Homo sapiens), Q9P2K8 [S808G]. The assay can be described thus: Inhibition of GCN2 domian 2 S808G mutant at 1 uM. The gist of the method:
as §1

The structures appear in SMILES notation.

Sequence of eIF-2-alpha kinase GCN2 (Homo sapiens), Q9P2K8 [S808G] (Q9P2K8 whole entry S808G): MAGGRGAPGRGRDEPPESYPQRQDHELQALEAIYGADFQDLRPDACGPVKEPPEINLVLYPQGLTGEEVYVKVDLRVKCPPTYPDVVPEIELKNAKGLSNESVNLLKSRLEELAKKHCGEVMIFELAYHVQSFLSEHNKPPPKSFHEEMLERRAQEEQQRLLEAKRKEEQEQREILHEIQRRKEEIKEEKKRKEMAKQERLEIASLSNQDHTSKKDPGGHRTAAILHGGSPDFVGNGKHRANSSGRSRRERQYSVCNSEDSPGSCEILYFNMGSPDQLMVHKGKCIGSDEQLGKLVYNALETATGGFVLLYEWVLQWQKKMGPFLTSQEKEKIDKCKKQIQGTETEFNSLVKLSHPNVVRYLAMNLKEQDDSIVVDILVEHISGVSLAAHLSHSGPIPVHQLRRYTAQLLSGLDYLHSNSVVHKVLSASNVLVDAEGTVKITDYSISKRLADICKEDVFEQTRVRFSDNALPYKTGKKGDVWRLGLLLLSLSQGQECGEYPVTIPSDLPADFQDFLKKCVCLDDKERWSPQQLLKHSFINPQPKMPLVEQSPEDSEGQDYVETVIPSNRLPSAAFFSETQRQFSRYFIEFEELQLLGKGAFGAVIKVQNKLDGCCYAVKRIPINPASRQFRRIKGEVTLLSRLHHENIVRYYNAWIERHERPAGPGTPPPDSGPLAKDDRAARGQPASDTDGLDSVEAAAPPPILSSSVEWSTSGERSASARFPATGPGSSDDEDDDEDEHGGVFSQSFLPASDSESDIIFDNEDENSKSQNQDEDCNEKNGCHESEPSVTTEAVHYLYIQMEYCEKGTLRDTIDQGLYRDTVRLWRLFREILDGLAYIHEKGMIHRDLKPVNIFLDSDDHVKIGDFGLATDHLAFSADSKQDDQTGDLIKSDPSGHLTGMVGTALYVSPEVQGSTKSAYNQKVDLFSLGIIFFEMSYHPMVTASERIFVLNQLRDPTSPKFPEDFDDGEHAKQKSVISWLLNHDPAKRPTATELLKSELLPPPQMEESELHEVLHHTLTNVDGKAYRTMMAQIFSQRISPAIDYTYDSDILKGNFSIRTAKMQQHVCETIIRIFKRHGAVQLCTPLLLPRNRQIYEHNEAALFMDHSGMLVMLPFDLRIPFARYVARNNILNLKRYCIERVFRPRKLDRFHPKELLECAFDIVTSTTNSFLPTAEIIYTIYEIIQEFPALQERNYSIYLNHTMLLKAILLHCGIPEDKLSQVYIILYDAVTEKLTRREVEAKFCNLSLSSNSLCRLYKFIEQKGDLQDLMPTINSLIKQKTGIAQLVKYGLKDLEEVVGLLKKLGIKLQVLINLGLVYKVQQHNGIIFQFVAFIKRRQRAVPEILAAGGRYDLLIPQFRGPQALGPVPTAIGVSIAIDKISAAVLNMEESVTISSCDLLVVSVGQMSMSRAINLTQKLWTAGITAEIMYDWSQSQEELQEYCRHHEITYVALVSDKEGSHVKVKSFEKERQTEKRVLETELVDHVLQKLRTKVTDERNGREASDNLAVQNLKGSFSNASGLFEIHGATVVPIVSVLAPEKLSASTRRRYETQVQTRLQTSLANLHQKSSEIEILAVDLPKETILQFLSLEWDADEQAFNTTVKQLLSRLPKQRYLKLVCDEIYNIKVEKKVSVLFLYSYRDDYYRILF
Sequence of Mitogen-activated protein kinase 10 (Homo sapiens) (P53779 whole entry): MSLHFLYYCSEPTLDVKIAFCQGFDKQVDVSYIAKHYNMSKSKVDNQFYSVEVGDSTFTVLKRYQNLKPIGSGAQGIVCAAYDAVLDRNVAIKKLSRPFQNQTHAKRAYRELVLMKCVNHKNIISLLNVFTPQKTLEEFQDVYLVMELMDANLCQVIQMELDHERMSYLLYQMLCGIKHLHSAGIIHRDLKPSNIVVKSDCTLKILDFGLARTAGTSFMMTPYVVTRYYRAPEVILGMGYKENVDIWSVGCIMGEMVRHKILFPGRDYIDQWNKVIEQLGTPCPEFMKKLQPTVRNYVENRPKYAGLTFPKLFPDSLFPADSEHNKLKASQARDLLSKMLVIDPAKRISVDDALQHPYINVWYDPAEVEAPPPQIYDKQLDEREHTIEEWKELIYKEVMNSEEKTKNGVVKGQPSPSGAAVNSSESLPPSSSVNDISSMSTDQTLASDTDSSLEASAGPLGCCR

Take `FC(F)(F)c1ccc(Cl)cc1CN1CCNc2ncc(-c3ccnc(N4CCNCC4)c3)cc21`: the inhibition in assay [1] is 88%; in assay [2], under 50%; in assay [3], under 50%; in assay [4], under 50%.
With `CN1CCN(c2ccc(-c3cnc4c(c3)N(Cc3cc(F)ccc3F)CCN4)cn2)CC1`, the inhibition was 86.4% in assay [1], under 50% in assay [2], under 50% in assay [3] and under 50% in assay [4].
Turning to `CN1CCN(c2ccc(-c3cnc4c(c3)N(Cc3cc(Cl)ccc3Cl)CCN4)cn2)CC1`, the inhibition in assay [1] is 73%; in assay [2] it was under 50%; in assay [3], under 50%; in assay [4] it was under 50%.
Turning to `O=C(O)c1ccc(-c2cnc3c(c2)N(Cc2cc(Cl)ccc2C(F)(F)F)CCN3)cc1`, the inhibition in assay [1], in assay [2] and in assay [4] was under 50% in each case.
Consider `CN1CCN(c2ccc(-c3cnc4c(c3)N(Cc3cc(Cl)ccc3C(F)(F)F)CCN4)cn2)CC1`, for which the inhibition was 75% in assay [1], under 50% in assay [2], under 50% in assay [3] and under 50% in assay [4].
As to `COC1CCN(C(=O)c2ccc(-c3cnc4c(c3)N(Cc3cc(Cl)ccc3C(F)(F)F)CCN4)cc2)CC1`, the results for the inhibition in assay [1], in assay [2] and in assay [4] were 93.2%, under 50% and under 50%, respectively.
For the compound `O=C(c1ccc(-c2cnc3c(c2)N(Cc2cc(Cl)ccc2C(F)(F)F)CCN3)cc1)N1CCC(N2CCCC2)CC1`, the figures for the inhibition in assay [1], in assay [2] and in assay [4] were 98.7%, under 50% and under 50%, respectively.
Turning to `CN1CCN(c2ccc(-c3cnc4c(c3)N(Cc3c(F)ccc(F)c3Cl)CCN4)cn2)CC1`, the inhibition in assay [1] is 83%; in assay [2] it was under 50%; in assay [3], under 50%; in assay [4], under 50%.
As to `O=C(c1ccc(-c2cnc3c(c2)N(Cc2cc(Cl)ccc2C(F)(F)F)CCN3)cc1)N1CCCCC1`, the inhibition is 79.3% in assay [1], under 50% in assay [2] and under 50% in assay [4].
As for `CC(=O)N1CCN(c2cc(-c3cnc4c(c3)N(Cc3cc(Cl)ccc3C(F)(F)F)CCN4)ccn2)CC1`, the inhibition in assay [1] is 88%; in assay [2], under 50%; in assay [3], under 50%; in assay [4], under 50%.

One may read the inhibition as the drop in the measured response relative to a control, in per cent.
